# From ChEMBL document CHEMBL4321838, “Drug Design Targeting T-Cell Factor-Driven Epithelial-Mesenchymal Transition as a Therapeutic Strategy for Colorectal Cancer” (J Med Chem, 2019)
# How the values were obtained:
# [1] = Drug metabolism in CD-1 mouse active microsomes assessed as metabolite formation at rate of first-order kinetics by LC-MS/MS analysis; type: ADME, Microsome
# [2] = biological target: DNA topoisomerase 2-alpha (Homo sapiens, UniProt P11388); assay: Inhibition of human topoisomerase 2alpha mediated decatenation at 30 uM using kDNA as susbtrate preincubated for 20 mins followed by substrate and ATP addition and measured after 1 hr by ethidium bromide staining based gel electrophoresis method relative to control
# DNA topoisomerase 2-alpha, sequence (P11388 whole entry): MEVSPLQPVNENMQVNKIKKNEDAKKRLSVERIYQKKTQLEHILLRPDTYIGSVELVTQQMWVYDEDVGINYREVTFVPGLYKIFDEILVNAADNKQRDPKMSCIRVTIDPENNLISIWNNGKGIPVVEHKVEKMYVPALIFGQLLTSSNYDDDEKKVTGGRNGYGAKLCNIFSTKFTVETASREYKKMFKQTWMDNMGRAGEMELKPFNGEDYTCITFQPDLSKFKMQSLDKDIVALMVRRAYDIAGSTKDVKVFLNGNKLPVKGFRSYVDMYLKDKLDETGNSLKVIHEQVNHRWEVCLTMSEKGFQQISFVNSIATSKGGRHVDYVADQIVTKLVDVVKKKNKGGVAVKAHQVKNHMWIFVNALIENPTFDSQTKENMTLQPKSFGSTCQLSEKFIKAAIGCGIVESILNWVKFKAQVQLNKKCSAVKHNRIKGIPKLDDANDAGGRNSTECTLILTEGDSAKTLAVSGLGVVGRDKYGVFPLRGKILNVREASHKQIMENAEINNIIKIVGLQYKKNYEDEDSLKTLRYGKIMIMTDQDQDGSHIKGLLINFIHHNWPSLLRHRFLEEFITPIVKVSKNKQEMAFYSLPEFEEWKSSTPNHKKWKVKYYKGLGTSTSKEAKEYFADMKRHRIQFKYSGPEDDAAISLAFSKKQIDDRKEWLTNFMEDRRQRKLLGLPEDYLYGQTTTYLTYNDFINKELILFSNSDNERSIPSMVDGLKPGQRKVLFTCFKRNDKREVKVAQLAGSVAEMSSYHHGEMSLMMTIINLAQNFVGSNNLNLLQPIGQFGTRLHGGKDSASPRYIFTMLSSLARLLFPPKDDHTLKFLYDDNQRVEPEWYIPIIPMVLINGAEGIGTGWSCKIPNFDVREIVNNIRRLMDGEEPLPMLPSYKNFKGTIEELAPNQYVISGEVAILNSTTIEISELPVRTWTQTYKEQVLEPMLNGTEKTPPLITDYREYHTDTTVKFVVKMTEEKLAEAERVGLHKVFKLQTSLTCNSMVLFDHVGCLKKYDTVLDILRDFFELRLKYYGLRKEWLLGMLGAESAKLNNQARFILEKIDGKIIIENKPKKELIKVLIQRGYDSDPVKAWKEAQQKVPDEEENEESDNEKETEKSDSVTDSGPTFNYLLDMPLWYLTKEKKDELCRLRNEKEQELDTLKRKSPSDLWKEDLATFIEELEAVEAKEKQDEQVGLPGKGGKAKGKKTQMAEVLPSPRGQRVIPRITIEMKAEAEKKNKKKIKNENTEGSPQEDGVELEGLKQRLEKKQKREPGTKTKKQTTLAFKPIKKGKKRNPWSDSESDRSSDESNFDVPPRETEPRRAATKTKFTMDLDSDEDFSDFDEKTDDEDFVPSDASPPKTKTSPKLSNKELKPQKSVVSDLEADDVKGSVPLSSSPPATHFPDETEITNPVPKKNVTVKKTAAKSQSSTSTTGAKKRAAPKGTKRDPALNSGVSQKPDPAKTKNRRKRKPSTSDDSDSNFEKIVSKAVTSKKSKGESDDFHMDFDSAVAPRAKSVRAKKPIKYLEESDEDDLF
# In short: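 Human TOP2A (3 U) preincubated 20 min at 37 °C with compound at 30 μM in 1.2% DMSO. Reaction started with 2 mM ATP and 35 ng kDNA and run 1 h at 37 °C. Products resolved on 0.8% agarose in TBE with 0.2 μg/mL ethidium bromide; decatenated bands compared with vehicle.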
# [3] = Metabolic stability in CD-1 mouse inactive microsomes incubated for 1 hr by LC-MS/MS analysis; type: ADME, Microsome
# [4] = Drug metabolism in CD-1 mouse active microsomes assessed as metabolite formation at rate of biphasic kinetics by LC-MS/MS analysis; type: ADME, Microsome
# [5] = Drug metabolism in CD-1 mouse active microsomes assessed as CYP450-mediated oxidative phase 1 metabolite formation measured within 30 mins by LC-MS/MS analysis; type: ADME; conditions: 0.5 h
# [6] = Drug metabolism in CD-1 mouse active microsomes assessed as CYP450-mediated oxidative phase 1 metabolite formation by LC-MS/MS analysis
Drug metabolism [1],inhibition [2] [%],Stability [3],Drug metabolism [4],Drug metabolism [5],Drug metabolism [6],Compound
Metabolite_Notdetected,25,Stable,Metabolite_Detected,,,CC(=O)Nc1ccc2c(-c3ccccc3)ccnc2c1O
Metabolite_Notdetected,92,Stable,Metabolite_Detected,Metabolite_Detected,Metabolite_Notdetected,CC(=O)Nc1ccc2c(-c3ccsc3)ccnc2c1O
